Laboratory results reported in ChEMBL document CHEMBL1125626, “Synthesis and structure-activity relationship of new cephalosporins with amino heterocycles at C-7. Dependence of the antibacterial spectrum and beta-lactamase stability on the pKa of the C-7 heterocycle” (1991).
In brackets after ≈: the same amount, converted by molar mass.

Key:
Serratia marcescens = assay: Minimum inhibitory concentration against Serratia marcescens A16 (inoculum, 10e5 cfu per spot); assay type: functional
Summary of the method: (§1)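 MIC in µg/mL, determined in Jewell and Permain growth medium with spot inoculation at 10^5 cfu per spot.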

Escherichia coli [1] = assay: Minimum inhibitory concentration against Escherichia coli X4 (inoculum, 10e4 cfu per spot)
Klebsiella aerogenes [2] = assay: Minimum inhibitory concentration against Klebsiella aerogenes X5L (inoculum, 10e4 cfu per spot); assay type: functional
Summary of the method: (§2)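 MIC in µg/mL, determined in Jewell and Permain growth medium with spot inoculation at 10^4 cfu per spot. P99 is described as a constitutive type I lactamase producer.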

Klebsiella pneumoniae = assay: Minimum inhibitory concentration against Klebsiella pneumoniae A24 (inoculum, 10e5 cfu per spot); assay type: functional; summary of the method: as §1
Escherichia coli [3] = assay: Minimum inhibitory concentration against Escherichia coli TEM X3 (inoculum, 10e4 cfu per spot)(TEM I type lactamase producer)
Enterobacter cloacae [4] = assay: Minimum inhibitory concentration against Enterobacter cloacae A13 (inoculum, 10e5 cfu per spot); assay type: functional; summary of the method: as §1
Escherichia coli [5] = assay: Minimum inhibitory concentration against Escherichia coli DC2 (inoculum, 10e4 cfu per spot); assay type: functional; summary of the method: as §2
Enterobacter cloacae [6] = assay: Minimum inhibitory concentration against Enterobacter cloacae P99 (inoculum, 10e4 cfu per spot)(type I lactamase producer); assay type: functional; summary of the method: as §2
Escherichia coli [7] = assay: Minimum inhibitory concentration against Escherichia coli DCO (inoculum, 10e4 cfu per spot); assay type: functional; summary of the method: as §2
Proteus vulgaris = assay: Minimum inhibitory concentration against Proteus vulgaris Pv9 (inoculum, 10e5 cfu per spot)
Enterobacter cloacae [8] = assay: Minimum inhibitory concentration against Enterobacter cloacae P99 (inoculum, 10e4 cfu per spot); assay type: functional; summary of the method: as §2
Klebsiella aerogenes [9] = assay: Minimum inhibitory concentration against Klebsiella aerogenes X6 (inoculum, 10e4 cfu per spot); assay type: functional; summary of the method: as §2
Staphylococcus aureus [10] = assay: Minimum inhibitory concentration against Staphylococcus aureus A4 (inoculum, 10e5 cfu per spot); assay type: functional; summary of the method: as §1
Pseudomonas aeruginosa = assay: Minimum inhibitory concentration against Pseudomonas aeruginosa A21 (inoculum, 10e5 cfu per spot); assay type: functional; summary of the method: as §1
Proteus mirabilis = assay: Minimum inhibitory concentration against Proteus mirabilis A18 (inoculum, 10e5 cfu per spot); assay type: functional; summary of the method: as §1
Escherichia coli [11] = assay: Minimum inhibitory concentration against Escherichia coli A8 (inoculum, 10e5 cfu per spot); assay type: functional; summary of the method: as §1
Staphylococcus aureus [12] = assay: Minimum inhibitory concentration against Staphylococcus aureus A6 (inoculum, 10e5 cfu per spot); assay type: functional; summary of the method: as §1
Streptococcus pyogenes = assay: Minimum inhibitory concentration against Streptococcus pyogenes (inoculum, 10e5 cfu per spot) A1; assay type: functional; summary of the method: as §1

Row | MIC (Serratia marcescens) | MIC (Escherichia coli [1]) | MIC (Klebsiella aerogenes [2]) | MIC (Klebsiella pneumoniae) | MIC (Escherichia coli [3]) | MIC (Enterobacter cloacae [4]) | MIC (Escherichia coli [5]) | MIC (Enterobacter cloacae [6]) | MIC (Escherichia coli [7]) | MIC (Proteus vulgaris) | MIC (Enterobacter cloacae [8]) | MIC (Klebsiella aerogenes [9]) | MIC (Staphylococcus aureus [10]) | MIC (Pseudomonas aeruginosa) | MIC (Proteus mirabilis) | MIC (Escherichia coli [11]) | MIC (Staphylococcus aureus [12]) | MIC (Streptococcus pyogenes) | Compound
1 | 256 µg/mL (≈ 447 µM) | 1 µg/mL (≈ 1.75 µM) | 256 µg/mL (≈ 447 µM) | 64 µg/mL (≈ 112 µM) | 4 µg/mL (≈ 6.99 µM) | > 256 µg/mL | 0.12 µg/mL (≈ 0.21 µM) | 256 µg/mL (≈ 447 µM) | 1 µg/mL (≈ 1.75 µM) | > 256 µg/mL | 4 µg/mL (≈ 6.99 µM) | 4 µg/mL (≈ 6.99 µM) | 16 µg/mL (≈ 27.9 µM) | > 256 µg/mL | 16 µg/mL (≈ 27.9 µM) | 4 µg/mL (≈ 6.99 µM) | 2 µg/mL (≈ 3.49 µM) | 2 µg/mL (≈ 3.49 µM) | CC(=O)OCC1=C(C(=O)OC(c2ccccc2)c2ccccc2)N2C(=O)[C@@H](Nc3nc4cc(F)ccc4[nH]3)C2SC1 (some centres undefined)
2 | ≥ 128 µg/mL | 0.5 µg/mL (≈ 0.798 µM) | ≥ 128 µg/mL | 1 µg/mL (≈ 1.6 µM) | 4 µg/mL (≈ 6.38 µM) | ≥ 128 µg/mL | < 0.03 µg/mL | ≥ 128 µg/mL | 0.5 µg/mL (≈ 0.798 µM) | ≥ 128 µg/mL | 1 µg/mL (≈ 1.6 µM) | 2 µg/mL (≈ 3.19 µM) | 8 µg/mL (≈ 12.8 µM) | ≥ 128 µg/mL | 4 µg/mL (≈ 6.38 µM) | 1 µg/mL (≈ 1.6 µM) | 1 µg/mL (≈ 1.6 µM) | 0.5 µg/mL (≈ 0.798 µM) | Cc1nnc(SCC2=C(C(=O)OC(c3ccccc3)c3ccccc3)N3C(=O)[C@@H](Nc4nc5ccccc5[nH]4)C3SC2)s1 (some centres undefined)
3 | > 256 µg/mL | 0.12 µg/mL (≈ 0.206 µM) | 32 µg/mL (≈ 54.8 µM) | 1 µg/mL (≈ 1.71 µM) | 2 µg/mL (≈ 3.43 µM) | 256 µg/mL (≈ 439 µM) | 0.06 µg/mL (≈ 0.103 µM) | 64 µg/mL (≈ 110 µM) | 0.12 µg/mL (≈ 0.206 µM) | 64 µg/mL (≈ 110 µM) | 0.12 µg/mL (≈ 0.206 µM) | 0.25 µg/mL (≈ 0.428 µM) | 32 µg/mL (≈ 54.8 µM) | > 256 µg/mL | 32 µg/mL (≈ 54.8 µM) | 0.12 µg/mL (≈ 0.206 µM) | 4 µg/mL (≈ 6.85 µM) | 0.5 µg/mL (≈ 0.857 µM) | CC(=O)OCC1=C(C(=O)OC(c2ccccc2)c2ccccc2)N2C(=O)[C@@H](Nc3nc4cc(CN)ccc4[nH]3)C2SC1 (some centres undefined)
4 | 64 µg/mL (≈ 102 µM) | 0.12 µg/mL (≈ 0.191 µM) | 64 µg/mL (≈ 102 µM) | 4 µg/mL (≈ 6.38 µM) | 1 µg/mL (≈ 1.6 µM) | > 256 µg/mL | < 0.03 µg/mL | 32 µg/mL (≈ 51.1 µM) | 0.12 µg/mL (≈ 0.191 µM) | 16 µg/mL (≈ 25.5 µM) | 0.25 µg/mL (≈ 0.399 µM) | 0.25 µg/mL (≈ 0.399 µM) | 16 µg/mL (≈ 25.5 µM) | > 256 µg/mL | 0.5 µg/mL (≈ 0.798 µM) | 0.25 µg/mL (≈ 0.399 µM) | 2 µg/mL (≈ 3.19 µM) | 0.5 µg/mL (≈ 0.798 µM) | Cn1nnnc1SCC1=C(C(=O)OC(c2ccccc2)c2ccccc2)N2C(=O)[C@@H](Nc3nc4cc(O)ccc4[nH]3)C2SC1 (some centres undefined)

Further lines, the compound ahead of its results:

Row | Compound | MIC (Serratia marcescens) | MIC (Escherichia coli [1]) | MIC (Klebsiella aerogenes [2]) | MIC (Klebsiella pneumoniae) | MIC (Escherichia coli [3]) | MIC (Enterobacter cloacae [4]) | MIC (Escherichia coli [5]) | MIC (Enterobacter cloacae [6]) | MIC (Escherichia coli [7]) | MIC (Proteus vulgaris) | MIC (Enterobacter cloacae [8]) | MIC (Klebsiella aerogenes [9]) | MIC (Staphylococcus aureus [10]) | MIC (Pseudomonas aeruginosa) | MIC (Proteus mirabilis) | MIC (Escherichia coli [11]) | MIC (Staphylococcus aureus [12]) | MIC (Streptococcus pyogenes)
5 | CC(=O)OCC1=C(C(=O)OC(c2ccccc2)c2ccccc2)N2C(=O)[C@@H](Nc3nc4cc(CO)ccc4[nH]3)C2SC1 (some centres undefined) | > 256 µg/mL | 0.5 µg/mL (≈ 0.855 µM) | 128 µg/mL (≈ 219 µM) | 1 µg/mL (≈ 1.71 µM) | 4 µg/mL (≈ 6.84 µM) | > 256 µg/mL | 0.06 µg/mL (≈ 0.103 µM) | > 256 µg/mL | 0.5 µg/mL (≈ 0.855 µM) | 128 µg/mL (≈ 219 µM) | 0.5 µg/mL (≈ 0.855 µM) | 1 µg/mL (≈ 1.71 µM) | 64 µg/mL (≈ 109 µM) | > 256 µg/mL | 8 µg/mL (≈ 13.7 µM) | 0.5 µg/mL (≈ 0.855 µM) | 8 µg/mL (≈ 13.7 µM) | 1 µg/mL (≈ 1.71 µM)
6 | CC(=O)OCC1=C(C(=O)OC(c2ccccc2)c2ccccc2)N2C(=O)[C@@H](Nc3nc4c(O)cccc4[nH]3)C2SC1 (some centres undefined) | 256 µg/mL (≈ 449 µM) | 0.5 µg/mL (≈ 0.876 µM) | 256 µg/mL (≈ 449 µM) | 8 µg/mL (≈ 14 µM) | 32 µg/mL (≈ 56.1 µM) | > 256 µg/mL | 0.12 µg/mL (≈ 0.21 µM) | > 256 µg/mL | 0.5 µg/mL (≈ 0.876 µM) | 128 µg/mL (≈ 224 µM) | 1 µg/mL (≈ 1.75 µM) | 1 µg/mL (≈ 1.75 µM) | 32 µg/mL (≈ 56.1 µM) | > 256 µg/mL | 16 µg/mL (≈ 28 µM) | 1 µg/mL (≈ 1.75 µM) | 2 µg/mL (≈ 3.5 µM) | 2 µg/mL (≈ 3.5 µM)
7 | CC(=O)OCC1=C(C(=O)OC(c2ccccc2)c2ccccc2)N2C(=O)[C@@H](Nc3nc4cc(C(F)(F)F)ccc4[nH]3)C2SC1 (some centres undefined) | > 256 µg/mL | 32 µg/mL (≈ 51.4 µM) | > 256 µg/mL | 32 µg/mL (≈ 51.4 µM) | 32 µg/mL (≈ 51.4 µM) | > 256 µg/mL | 0.12 µg/mL (≈ 0.193 µM) | > 256 µg/mL | 32 µg/mL (≈ 51.4 µM) | > 256 µg/mL | 32 µg/mL (≈ 51.4 µM) | 64 µg/mL (≈ 103 µM) | 128 µg/mL (≈ 206 µM) | > 256 µg/mL | 128 µg/mL (≈ 206 µM) | 32 µg/mL (≈ 51.4 µM) | 2 µg/mL (≈ 3.21 µM) | 1 µg/mL (≈ 1.61 µM)
8 | CC1=C(C(=O)OC(c2ccccc2)c2ccccc2)N2C(=O)[C@@H](NC3=NCCN3)C2SC1 (some centres undefined) | > 256 µg/mL | 2 µg/mL (≈ 4.46 µM) | 4 µg/mL (≈ 8.92 µM) | 4 µg/mL (≈ 8.92 µM) | 2 µg/mL (≈ 4.46 µM) | 4 µg/mL (≈ 8.92 µM) | 2 µg/mL (≈ 4.46 µM) | 4 µg/mL (≈ 8.92 µM) | 4 µg/mL (≈ 8.92 µM) | > 256 µg/mL | 2 µg/mL (≈ 4.46 µM) | 4 µg/mL (≈ 8.92 µM) | > 256 µg/mL | > 256 µg/mL | 256 µg/mL (≈ 571 µM) | 2 µg/mL (≈ 4.46 µM) | > 256 µg/mL | 128 µg/mL (≈ 285 µM)
